Tests used:
Format in all cases: functional
[1] = tested on: Bacillus subtilis; experiment: Antibacterial activity against Bacillus subtilis at 10 ug/ml by agar plate diffusion technique; conditions: read-out: IZ
[2] = tested on: Pseudomonas aeruginosa; experiment: Antibacterial activity against Pseudomonas aeruginosa at 20 ug/ml by agar plate diffusion technique; conditions: read-out: IZ
[3] = tested on: Escherichia coli; experiment: Antibacterial activity against Escherichia coli at 10 ug/ml by agar plate diffusion technique; conditions: read-out: IZ
[4] = tested on: Bacillus subtilis; experiment: Antibacterial activity against Bacillus subtilis at 30 ug/ml by agar plate diffusion technique; conditions: read-out: IZ
[5] = tested on: Staphylococcus aureus; experiment: Antibacterial activity against Staphylococcus aureus at 10 ug/ml by agar plate diffusion technique; conditions: read-out: IZ
[6] = tested on: Aspergillus niger; experiment: Antifungal activity against Aspergillus niger at 10 ug/ml by paper disc method; conditions: read-out: IZ
[7] = tested on: Aspergillus niger; experiment: Antifungal activity against Aspergillus niger at 30 ug/ml by paper disc method; conditions: read-out: IZ
[8] = tested on: Escherichia coli; experiment: Antibacterial activity against Escherichia coli at 20 ug/ml by agar plate diffusion technique; conditions: read-out: IZ
[9] = tested on: Staphylococcus aureus; experiment: Antibacterial activity against Staphylococcus aureus at 30 ug/ml by agar plate diffusion technique; conditions: read-out: IZ
[10] = tested on: Pseudomonas aeruginosa; experiment: Antibacterial activity against Pseudomonas aeruginosa at 10 ug/ml by agar plate diffusion technique; conditions: read-out: IZ
[11] = tested on: Staphylococcus aureus; experiment: Antibacterial activity against Staphylococcus aureus at 20 ug/ml by agar plate diffusion technique; conditions: read-out: IZ
[12] = tested on: Rattus norvegicus; experiment: Antiinflammatory activity in Wistar Albino rat assessed as inhibition of carrageenan-induced paw oedema at 20 mg/kg after 4 hrs relative to control
Method in brief: (§1)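 Wistar albino rats, 150–200 g, six per group, dosed orally with a 20 mg/kg suspension; control gets 0.1 ml 1% gum acacia. After 30 min, 0.1 ml 1% carrageenan in saline is injected subplantar into the right hind paw. Paw volume is read by plethysmograph at 0–4 h. Inhibition = 100(1 − Vtest/Vcontrol) on mean volume increase.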

[13] = tested on: Escherichia coli; experiment: Antibacterial activity against Escherichia coli at 30 ug/ml by agar plate diffusion technique; conditions: read-out: IZ
[14] = tested on: Aspergillus niger; experiment: Antifungal activity against Aspergillus niger at 20 ug/ml by paper disc method; conditions: read-out: IZ
[15] = tested on: Mus musculus; experiment: Analgesic activity in Swiss mouse assessed as increase in reaction time at 20 mg/kg, po after 60 mins by Eddy's hot plate technique
Method in brief: (§2)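 Swiss mice of either sex, 25–35 g, placed one at a time on a hot plate held at 55 °C. End point is paw licking or jumping, whichever comes first, with a 15 s cut-off to avoid paw injury. Reaction time is recorded and reported as percent increase in reaction time.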

[16] = tested on: Mus musculus; experiment: Analgesic activity in Swiss mouse assessed as increase in reaction time at 20 mg/kg, po after 90 mins by Eddy's hot plate technique; method in brief: as §2
[17] = tested on: Rattus norvegicus; experiment: Antiinflammatory activity in Wistar Albino rat assessed as inhibition of carrageenan-induced paw oedema at 20 mg/kg after 1 hr relative to control; method in brief: as §1
[18] = tested on: Candida albicans; experiment: Antifungal activity against Candida albicans at 20 ug/ml by paper disc method; conditions: read-out: IZ
[19] = tested on: Candida albicans; experiment: Antifungal activity against Candida albicans at 30 ug/ml by paper disc method; conditions: read-out: IZ
[20] = tested on: Rattus norvegicus; experiment: Antiinflammatory activity in Wistar Albino rat assessed as inhibition of carrageenan-induced paw oedema at 20 mg/kg after 3 hrs relative to control; method in brief: as §1
[21] = tested on: Bacillus subtilis; experiment: Antibacterial activity against Bacillus subtilis at 20 ug/ml by agar plate diffusion technique; conditions: read-out: IZ
[22] = tested on: Pseudomonas aeruginosa; experiment: Antibacterial activity against Pseudomonas aeruginosa at 30 ug/ml by agar plate diffusion technique; conditions: read-out: IZ
[23] = tested on: Mus musculus; experiment: Analgesic activity in Swiss mouse assessed as increase in reaction time at 20 mg/kg, po after 30 mins by Eddy's hot plate technique; method in brief: as §2
[24] = tested on: Candida albicans; experiment: Antifungal activity against Candida albicans at 10 ug/ml by paper disc method; conditions: read-out: IZ
[25] = tested on: Rattus norvegicus; experiment: Antiinflammatory activity in Wistar Albino rat assessed as inhibition of carrageenan-induced paw oedema at 20 mg/kg after 2 hrs relative to control; method in brief: as §1

Row | Structure (SMILES) | zone of inhibition at 10 µg/mL [1] [mm] | zone of inhibition at 20 µg/mL [2] [mm] | zone of inhibition at 10 µg/mL [3] [mm] | zone of inhibition at 30 µg/mL [4] [mm] | zone of inhibition at 10 µg/mL [5] [mm] | zone of inhibition at 10 µg/mL [6] [mm] | zone of inhibition at 30 µg/mL [7] [mm] | zone of inhibition at 20 µg/mL [8] [mm] | zone of inhibition at 30 µg/mL [9] [mm] | zone of inhibition at 10 µg/mL [10] [mm] | zone of inhibition at 20 µg/mL [11] [mm] | inhibition in vivo at 20 mg/kg [12] [%] | zone of inhibition at 30 µg/mL [13] [mm] | zone of inhibition at 20 µg/mL [14] [mm] | Activity [15] [%] | Activity [16] [%] | inhibition in vivo at 20 mg/kg [17] [%] | zone of inhibition at 20 µg/mL [18] [mm] | zone of inhibition at 30 µg/mL [19] [mm] | inhibition in vivo at 20 mg/kg [20] [%] | also measured
1 | COc1ccc(Cc2nnc3n2NC(c2ccc([N+](=O)[O-])o2)S3)cc1OC (stereo not given) | 4.92 | 7.88 | 5.16 | 13.5 | 5.1 | 5.21 | 14.3 | 10 | 14 | 4.42 | 8.37 | 23.7 | 15 | 9.64 | 10.3 | 22.66 | 14.5 | 10.9 | 14.8 | 21.4 | zone of inhibition at 20 µg/mL [21]: 8.49 mm; zone of inhibition at 30 µg/mL [22]: 13.1 mm; Activity [23]: 2.83%; zone of inhibition at 10 µg/mL [24]: 5.43 mm; inhibition in vivo at 20 mg/kg [25]: 17.6%
2 | COc1ccc(Cc2nnc3sc(Cc4c[nH]c5ccccc45)nn23)cc1OC | 4.33 | 8.23 | 4.9 | 12.7 | 4.59 | 5.24 | 11.1 | 8.22 | 12.2 | 4.25 | 7.38 | 28.5 | 12.5 | 9.62 | 25 | 31.88 | 16.1 | 7.46 | 10.2 | 28.3 | zone of inhibition at 20 µg/mL [21]: 7.32 mm; zone of inhibition at 30 µg/mL [22]: 12.4 mm; Activity [23]: 13.16%; zone of inhibition at 10 µg/mL [24]: 4.1 mm; inhibition in vivo at 20 mg/kg [25]: 26.8%
3 | COc1ccc(Cl)c(-c2nnc3n2NC(c2ccco2)S3)c1 (stereo not given) | 4.39 | 8.95 | 4.12 | 13.6 | 4.82 | 5.16 | 13.1 | 7.39 | 14.1 | 4.82 | 8.61 | 25.6 | 14.4 | 7.13 | 12.55 | 23.89 | 13.9 | 10.3 | 14.8 | 23.1 | zone of inhibition at 20 µg/mL [21]: 7.68 mm; zone of inhibition at 30 µg/mL [22]: 14.2 mm; Activity [23]: 6.24%; zone of inhibition at 10 µg/mL [24]: 5.19 mm; inhibition in vivo at 20 mg/kg [25]: 18.7%
4 | COc1ccc(Cl)c(-c2nnc3sc(Cc4c[nH]c5ccccc45)nn23)c1 | 4.33 | 8.16 | 4.78 | 12.3 | 4.8 | 5.1 | 12.9 | 8.12 | 12.6 | 4.12 | 7.59 | 34.7 | 12.4 | 10.1 | 28.32 | 34.24 | 8.8 | 9.48 | 12.5 | 21.4 | zone of inhibition at 20 µg/mL [21]: 7.6 mm; zone of inhibition at 30 µg/mL [22]: 12.2 mm; Activity [23]: 19.48%; zone of inhibition at 10 µg/mL [24]: 5.86 mm; inhibition in vivo at 20 mg/kg [25]: 16.5%
5 | Cc1occc1-c1nnc2sc(-c3cc(O)nc(O)c3)nn12 | 6.02 | 9.81 | 5.38 | 14.8 | 6.07 | 5.14 | 14.8 | 8.79 | 14.5 | 5.95 | 10.8 | 21.7 | 14.1 | 8.48 | 11.45 | 19.35 | 6.25 | 10 | 17.3 | 16.5 | zone of inhibition at 20 µg/mL [21]: 10.4 mm; zone of inhibition at 30 µg/mL [22]: 14.2 mm; Activity [23]: 4.35%; zone of inhibition at 10 µg/mL [24]: 5.34 mm; inhibition in vivo at 20 mg/kg [25]: 11.4%
6 | Cc1occc1-c1nnc2n1NC(c1ccc[nH]1)S2 (stereo not given) | 5.33 | 12.3 | 5.11 | 16.3 | 4.6 | 5.1 | 13.2 | 8.42 | 12.3 | 6.67 | 8.12 | 22.7 | 15.7 | 9.42 | 17.45 | 23 | 13.7 | 9.16 | 14.8 | 20.3 | zone of inhibition at 20 µg/mL [21]: 10.7 mm; zone of inhibition at 30 µg/mL [22]: 14.7 mm; Activity [23]: 7.14%; zone of inhibition at 10 µg/mL [24]: 5.24 mm; inhibition in vivo at 20 mg/kg [25]: 18.2%

— ChEMBL document CHEMBL1147862, “Studies on synthesis and pharmacological activities of 3,6-disubstituted-1,2,4-triazolo[3,4-b]-1,3,4-thiadiazoles and their dihydro analogues” (2007)
